Reference: ChEMBL document CHEMBL1811752, “Synthesis and pharmacological characterization of bicyclic triple reuptake inhibitor 3-aryl octahydrocyclopenta[c]pyrrole analogues” (J Med Chem, 2011)

Legend:
CYP1A = target: T1, CYP1A (Homo sapiens, UniProt P04798+P05177); experiment: Inhibition of CYP1A in human liver microsomes by LC-MS/MS analysis; type: ADME, Microsome
T1 sequence (P04798 whole entry): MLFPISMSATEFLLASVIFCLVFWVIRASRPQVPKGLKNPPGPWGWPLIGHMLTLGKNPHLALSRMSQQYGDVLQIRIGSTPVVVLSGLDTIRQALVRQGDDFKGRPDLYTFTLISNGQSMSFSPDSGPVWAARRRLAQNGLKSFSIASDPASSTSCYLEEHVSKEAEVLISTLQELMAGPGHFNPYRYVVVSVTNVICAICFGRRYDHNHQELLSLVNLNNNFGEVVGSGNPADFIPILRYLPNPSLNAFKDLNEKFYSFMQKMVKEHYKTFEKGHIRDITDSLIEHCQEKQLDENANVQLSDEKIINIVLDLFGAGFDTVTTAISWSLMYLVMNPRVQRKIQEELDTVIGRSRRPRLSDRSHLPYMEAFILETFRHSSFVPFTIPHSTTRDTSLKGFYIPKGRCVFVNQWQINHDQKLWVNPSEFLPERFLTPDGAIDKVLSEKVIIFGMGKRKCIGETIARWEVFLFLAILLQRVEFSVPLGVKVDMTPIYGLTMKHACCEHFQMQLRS
T1 sequence (P05177 whole entry): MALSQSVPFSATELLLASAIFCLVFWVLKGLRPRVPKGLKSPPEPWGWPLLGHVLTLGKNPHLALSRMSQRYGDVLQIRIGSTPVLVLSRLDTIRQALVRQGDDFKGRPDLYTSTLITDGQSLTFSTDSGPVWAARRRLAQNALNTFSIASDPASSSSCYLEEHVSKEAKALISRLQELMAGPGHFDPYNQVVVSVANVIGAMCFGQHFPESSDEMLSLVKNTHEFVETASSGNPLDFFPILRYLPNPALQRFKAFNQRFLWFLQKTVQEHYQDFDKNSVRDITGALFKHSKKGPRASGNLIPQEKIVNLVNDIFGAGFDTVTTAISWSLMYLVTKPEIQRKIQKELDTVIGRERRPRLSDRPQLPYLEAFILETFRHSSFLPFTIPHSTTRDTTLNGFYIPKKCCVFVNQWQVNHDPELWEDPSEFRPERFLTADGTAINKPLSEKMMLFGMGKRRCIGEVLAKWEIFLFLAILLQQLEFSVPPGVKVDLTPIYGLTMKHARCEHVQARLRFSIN
Method in brief: (§1)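 Human liver microsomes incubated with isoform-specific substrates and compound, typically 0.1–25 μM. Metabolite formation read by LC-MS/MS, […]. IC50 calculated from the decrease in metabolite formation relative to vehicle control.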

[1] = Half life in mouse liver microsomes at 3 uM by LC-MS/MS analysis; type: ADME, Microsome
Method in brief: (§2)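 Human or mouse liver microsomes (0.5 mg/mL) incubated with 3 μM compound at 37 °C. Reaction started with NADPH and stopped with methanol containing internal standard. Loss of compound followed over 45 min by LC-MS/MS. Peak area ratio to internal standard plotted against time and the slope of the line taken.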

Cytochrome P450 3A4 = Cytochrome P450 3A4 (Homo sapiens, UniProt P08684); experiment: Inhibition of CYP3A4 in human liver microsomes by LC-MS/MS analysis; type: ADME, Microsome; method in brief: as §1
[2] = target: Sodium-dependent serotonin transporter (Homo sapiens, UniProt P31645); experiment: Inhibition of serotonin reuptake at SERT expressed in HEK293 cells; type: cell-based
Cytochrome P450 2C19 = Cytochrome P450 2C19 (Homo sapiens, UniProt P33261); experiment: Inhibition of CYP2C19 in human liver microsomes by LC-MS/MS analysis; type: ADME, Microsome; method in brief: as §1
[3] = Half life in human liver microsomes at 3 uM by LC-MS/MS analysis; type: ADME, Microsome; method in brief: as §2
Cytochrome P450 2C9 = Cytochrome P450 2C9 (Homo sapiens, UniProt P11712); experiment: Inhibition of CYP2C9 in human liver microsomes by LC-MS/MS analysis; type: ADME, Microsome; method in brief: as §1
[4] = target: Sodium-dependent dopamine transporter (Homo sapiens, UniProt Q01959); experiment: Inhibition of dopamine reuptake at DAT expressed in CHO-K1 cells; type: cell-based
[5] = target: Sodium-dependent noradrenaline transporter (Homo sapiens, UniProt P23975); experiment: Inhibition of norepinephrine reuptake at NET expressed in MDCK cells; type: cell-based
Cytochrome P450 2D6 = Cytochrome P450 2D6 (Homo sapiens, UniProt P10635); experiment: Inhibition of CYP2D6 in human liver microsomes by LC-MS/MS analysis; type: ADME, Microsome; method in brief: as §1
[6] = target: Voltage-gated inwardly rectifying potassium channel KCNH2 (Homo sapiens, UniProt Q12809); experiment: Inhibition of human ERG expressed in CHO cells by high throughput single cell planar patch clamp method; type: cell-based
Mus musculus [7] = experiment: Antidepressant activity in mouse assessed as reduction of immobility time at 30 mg/kg, po after 60 mins by tail suspension test relative to control; type: functional; parameters: scale not given: the % may be the effect or the level left
Method in brief: (§3)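 Mouse tail suspension test, male mice (10–12 per group, blind). Single oral dose in 5% transcutol in saline, 60 min pretreatment. Immobility recorded automatically for 5 min. Compared with vehicle group. Desipramine 100 mg/kg PO used as reference. One-way ANOVA with Dunnett's post test, p < 0.05.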

[8] = Ratio of drug level in brain to plasma in mouse at 30 mg/kg, po; type: ADME, organism-based; parameters: dose 30 mg/kg, route oral; settings: brain and plasma, read-out: BPR
Method in brief: (§4)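 Male mice dosed orally at 3, 10 or 30 mg/kg in 5% transcutol/saline, 60 min before the tail suspension test. Terminal whole brain (ng/g) and plasma (ng/mL) samples taken from the test animals. Brain/plasma ratio derived from these levels.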

Mus musculus [9] = experiment: Toxicity in mouse assessed as increase of spontaneous locomotor activity at 10 to 30 mg/kg, po measured for 5 mins; type: organism-based; parameters: dose 10-30 mg/kg, route oral; settings: in vivo
Plasma [10] = experiment: Plasma concentration in mouse at 10 mg/kg, po; type: ADME, organism-based; parameters: dose 10 mg/kg, route oral; settings: in vivo; method in brief: as §4
Mus musculus [11] = experiment: Antidepressant activity in mouse assessed as reduction of immobility time at 10 mg/kg, po after 60 mins by tail suspension test relative to control; type: functional; parameters: scale not given: the % may be the effect or the level left; method in brief: as §3
[12] = Plasma protein binding in mouse; type: ADME, cell-free; settings: read-out: PPB (converted)
Method in brief: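 Protein binding measured with mouse plasma protein.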

Plasma [13] = experiment: Plasma concentration in mouse at 30 mg/kg, po; type: ADME, organism-based; parameters: dose 30 mg/kg, route oral; settings: in vivo; method in brief: as §4
Brain [14] = experiment: Drug level in mouse brain at 30 mg/kg, po; type: ADME, organism-based; parameters: dose 30 mg/kg, route oral; settings: in vivo; method in brief: as §4
Plasma [15] = experiment: Plasma concentration in mouse at 3 mg/kg, po; type: ADME, organism-based; parameters: dose 3 mg/kg, route oral; settings: in vivo; method in brief: as §4
Brain [16] = experiment: Drug level in mouse brain at 10 mg/kg, po; type: ADME, organism-based; parameters: dose 10 mg/kg, route oral; settings: in vivo; method in brief: as §4
Mus musculus [17] = experiment: Antidepressant activity in mouse assessed as reduction of immobility time at 100 mg/kg, po after 60 mins by tail suspension test relative to control; type: functional; parameters: scale not given: the % may be the effect or the level left; method in brief: as §3
Brain [18] = experiment: Drug level in mouse brain at 3 mg/kg, po; type: ADME, organism-based; parameters: dose 3 mg/kg, route oral; settings: in vivo; method in brief: as §4

Cytochrome P450 2C19, sequence (P33261 whole entry): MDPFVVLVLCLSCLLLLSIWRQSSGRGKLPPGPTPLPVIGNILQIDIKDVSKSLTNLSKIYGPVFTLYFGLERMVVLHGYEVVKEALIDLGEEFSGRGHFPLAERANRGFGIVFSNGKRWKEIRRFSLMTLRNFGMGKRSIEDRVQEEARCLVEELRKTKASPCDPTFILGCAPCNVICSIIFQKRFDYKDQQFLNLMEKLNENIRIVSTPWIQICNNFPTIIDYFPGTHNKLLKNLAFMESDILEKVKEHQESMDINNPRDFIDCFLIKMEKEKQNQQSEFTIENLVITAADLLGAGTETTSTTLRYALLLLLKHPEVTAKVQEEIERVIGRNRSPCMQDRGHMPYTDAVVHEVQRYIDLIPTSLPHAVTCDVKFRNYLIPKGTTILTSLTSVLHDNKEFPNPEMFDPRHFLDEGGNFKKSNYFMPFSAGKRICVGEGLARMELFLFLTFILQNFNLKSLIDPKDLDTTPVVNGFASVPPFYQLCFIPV
Cytochrome P450 3A4, sequence (P08684 whole entry): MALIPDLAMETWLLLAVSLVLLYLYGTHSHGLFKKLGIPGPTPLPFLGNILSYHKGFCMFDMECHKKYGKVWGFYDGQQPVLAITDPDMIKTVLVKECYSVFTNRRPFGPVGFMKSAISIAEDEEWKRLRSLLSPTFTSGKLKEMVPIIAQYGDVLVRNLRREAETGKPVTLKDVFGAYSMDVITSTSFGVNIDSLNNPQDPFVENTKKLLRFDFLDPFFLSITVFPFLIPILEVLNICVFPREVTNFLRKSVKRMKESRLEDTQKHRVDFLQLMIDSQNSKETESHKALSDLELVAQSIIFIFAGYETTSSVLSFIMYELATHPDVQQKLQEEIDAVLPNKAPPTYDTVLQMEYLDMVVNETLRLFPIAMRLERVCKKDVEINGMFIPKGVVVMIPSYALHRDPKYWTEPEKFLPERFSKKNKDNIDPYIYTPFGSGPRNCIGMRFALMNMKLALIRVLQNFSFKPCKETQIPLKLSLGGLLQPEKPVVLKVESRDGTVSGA
Sodium-dependent dopamine transporter, sequence (Q01959 whole entry): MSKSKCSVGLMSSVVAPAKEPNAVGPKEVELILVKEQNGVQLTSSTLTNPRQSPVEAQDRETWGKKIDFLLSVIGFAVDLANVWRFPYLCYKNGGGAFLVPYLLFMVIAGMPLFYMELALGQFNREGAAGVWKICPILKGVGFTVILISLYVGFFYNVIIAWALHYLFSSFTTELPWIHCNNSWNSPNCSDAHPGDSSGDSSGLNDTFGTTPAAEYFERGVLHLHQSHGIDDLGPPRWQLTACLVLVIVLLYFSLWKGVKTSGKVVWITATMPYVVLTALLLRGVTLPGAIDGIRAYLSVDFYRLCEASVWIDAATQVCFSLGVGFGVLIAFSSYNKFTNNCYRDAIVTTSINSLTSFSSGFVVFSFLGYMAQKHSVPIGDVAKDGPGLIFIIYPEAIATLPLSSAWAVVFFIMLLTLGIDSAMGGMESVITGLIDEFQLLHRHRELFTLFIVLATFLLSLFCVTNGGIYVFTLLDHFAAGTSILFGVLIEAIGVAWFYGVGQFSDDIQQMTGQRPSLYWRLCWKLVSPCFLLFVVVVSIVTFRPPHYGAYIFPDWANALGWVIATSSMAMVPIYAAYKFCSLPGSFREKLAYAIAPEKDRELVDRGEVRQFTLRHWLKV
Cytochrome P450 2D6, sequence (P10635 whole entry): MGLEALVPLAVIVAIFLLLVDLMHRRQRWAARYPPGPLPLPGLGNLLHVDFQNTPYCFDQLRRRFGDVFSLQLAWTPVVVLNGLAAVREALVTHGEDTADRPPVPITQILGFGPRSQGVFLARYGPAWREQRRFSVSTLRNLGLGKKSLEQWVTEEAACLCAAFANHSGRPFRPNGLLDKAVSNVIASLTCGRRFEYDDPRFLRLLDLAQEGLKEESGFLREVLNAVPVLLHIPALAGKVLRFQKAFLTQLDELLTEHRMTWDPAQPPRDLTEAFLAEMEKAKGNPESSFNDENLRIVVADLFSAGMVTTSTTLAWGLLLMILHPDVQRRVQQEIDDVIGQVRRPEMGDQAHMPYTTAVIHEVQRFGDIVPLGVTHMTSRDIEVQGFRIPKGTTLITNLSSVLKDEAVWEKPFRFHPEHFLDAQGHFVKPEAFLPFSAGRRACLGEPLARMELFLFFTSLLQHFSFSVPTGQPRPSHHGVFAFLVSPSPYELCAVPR
Voltage-gated inwardly rectifying potassium channel KCNH2, sequence (Q12809 whole entry): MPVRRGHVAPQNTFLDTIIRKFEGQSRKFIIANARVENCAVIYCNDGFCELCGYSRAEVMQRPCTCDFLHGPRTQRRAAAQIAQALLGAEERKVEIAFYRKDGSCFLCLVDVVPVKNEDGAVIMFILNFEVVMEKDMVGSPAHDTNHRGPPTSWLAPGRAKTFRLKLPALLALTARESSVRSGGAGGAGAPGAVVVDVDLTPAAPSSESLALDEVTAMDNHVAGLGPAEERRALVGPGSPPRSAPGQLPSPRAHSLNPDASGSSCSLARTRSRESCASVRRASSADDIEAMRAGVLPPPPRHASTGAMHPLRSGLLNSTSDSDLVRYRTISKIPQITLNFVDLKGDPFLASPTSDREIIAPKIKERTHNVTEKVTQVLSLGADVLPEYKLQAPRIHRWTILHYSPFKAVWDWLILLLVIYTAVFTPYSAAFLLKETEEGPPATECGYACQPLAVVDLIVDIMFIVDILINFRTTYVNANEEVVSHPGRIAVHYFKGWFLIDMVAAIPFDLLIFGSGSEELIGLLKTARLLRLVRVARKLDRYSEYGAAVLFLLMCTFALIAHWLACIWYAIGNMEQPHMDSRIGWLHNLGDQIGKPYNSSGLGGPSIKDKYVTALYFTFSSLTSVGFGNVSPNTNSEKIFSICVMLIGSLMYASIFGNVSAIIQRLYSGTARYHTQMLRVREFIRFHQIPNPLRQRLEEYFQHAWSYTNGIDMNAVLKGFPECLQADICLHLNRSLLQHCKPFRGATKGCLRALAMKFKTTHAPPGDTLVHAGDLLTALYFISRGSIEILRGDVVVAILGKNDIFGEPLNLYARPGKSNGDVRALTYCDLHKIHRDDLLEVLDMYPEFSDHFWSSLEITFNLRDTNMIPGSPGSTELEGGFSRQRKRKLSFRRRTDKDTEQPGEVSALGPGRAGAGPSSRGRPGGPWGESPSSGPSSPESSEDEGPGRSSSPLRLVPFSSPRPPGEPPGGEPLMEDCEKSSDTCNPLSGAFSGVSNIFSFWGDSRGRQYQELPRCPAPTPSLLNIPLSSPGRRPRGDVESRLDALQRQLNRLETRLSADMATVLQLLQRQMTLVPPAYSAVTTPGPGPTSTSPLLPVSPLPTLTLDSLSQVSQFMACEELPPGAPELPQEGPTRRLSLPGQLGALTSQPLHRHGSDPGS
Sodium-dependent serotonin transporter, sequence (P31645 whole entry): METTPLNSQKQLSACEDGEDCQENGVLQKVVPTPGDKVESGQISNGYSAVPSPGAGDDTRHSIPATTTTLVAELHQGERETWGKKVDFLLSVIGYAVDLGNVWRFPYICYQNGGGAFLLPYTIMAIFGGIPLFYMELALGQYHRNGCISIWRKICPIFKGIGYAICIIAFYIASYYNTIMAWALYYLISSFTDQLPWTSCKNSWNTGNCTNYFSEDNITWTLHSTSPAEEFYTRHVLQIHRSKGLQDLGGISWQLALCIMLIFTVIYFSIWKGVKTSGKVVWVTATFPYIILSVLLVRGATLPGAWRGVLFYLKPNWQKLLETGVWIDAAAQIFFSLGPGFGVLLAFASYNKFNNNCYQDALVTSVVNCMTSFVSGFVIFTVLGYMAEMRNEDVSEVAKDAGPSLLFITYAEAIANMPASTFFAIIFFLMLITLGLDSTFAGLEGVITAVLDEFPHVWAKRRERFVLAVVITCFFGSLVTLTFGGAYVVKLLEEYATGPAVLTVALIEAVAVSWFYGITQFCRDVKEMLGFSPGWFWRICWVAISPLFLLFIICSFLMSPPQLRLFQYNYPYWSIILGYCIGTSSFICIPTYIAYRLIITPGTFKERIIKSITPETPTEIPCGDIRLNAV
Cytochrome P450 2C9, sequence (P11712 whole entry): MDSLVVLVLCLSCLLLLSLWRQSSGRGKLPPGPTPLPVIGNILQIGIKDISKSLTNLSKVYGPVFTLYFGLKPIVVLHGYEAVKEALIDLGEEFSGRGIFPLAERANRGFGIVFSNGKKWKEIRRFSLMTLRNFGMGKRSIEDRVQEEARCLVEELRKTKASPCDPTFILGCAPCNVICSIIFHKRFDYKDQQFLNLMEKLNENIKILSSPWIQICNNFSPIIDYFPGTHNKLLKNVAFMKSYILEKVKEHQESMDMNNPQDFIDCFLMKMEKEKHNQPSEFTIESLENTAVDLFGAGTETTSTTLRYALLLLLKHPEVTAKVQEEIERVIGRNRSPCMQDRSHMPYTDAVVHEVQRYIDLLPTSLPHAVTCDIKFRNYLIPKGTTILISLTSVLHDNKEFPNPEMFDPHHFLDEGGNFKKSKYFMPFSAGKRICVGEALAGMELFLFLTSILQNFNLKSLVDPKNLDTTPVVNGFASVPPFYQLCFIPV
Sodium-dependent noradrenaline transporter, sequence (P23975 whole entry): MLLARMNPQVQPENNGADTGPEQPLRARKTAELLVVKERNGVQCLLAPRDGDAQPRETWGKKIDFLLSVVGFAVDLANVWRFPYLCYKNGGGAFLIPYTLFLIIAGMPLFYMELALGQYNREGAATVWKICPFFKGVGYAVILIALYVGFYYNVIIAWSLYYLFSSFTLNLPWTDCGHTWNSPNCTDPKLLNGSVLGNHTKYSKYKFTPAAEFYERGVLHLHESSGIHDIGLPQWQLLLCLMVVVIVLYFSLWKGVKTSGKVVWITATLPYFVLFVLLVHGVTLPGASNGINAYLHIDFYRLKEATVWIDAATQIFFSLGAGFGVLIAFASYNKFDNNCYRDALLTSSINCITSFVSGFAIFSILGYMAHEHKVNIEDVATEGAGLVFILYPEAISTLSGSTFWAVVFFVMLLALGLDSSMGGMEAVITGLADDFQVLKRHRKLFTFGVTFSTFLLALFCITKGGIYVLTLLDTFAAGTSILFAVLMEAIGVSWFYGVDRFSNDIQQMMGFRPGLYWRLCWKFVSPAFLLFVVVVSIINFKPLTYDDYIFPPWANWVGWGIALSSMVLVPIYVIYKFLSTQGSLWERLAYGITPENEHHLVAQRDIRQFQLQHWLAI

Row | SMILES | IC50 (CYP1A) | half-life at 3 µM [1] | IC50 (Cytochrome P450 3A4) | IC50 [2] | IC50 (Cytochrome P450 2C19) | half-life at 3 µM [3] | IC50 (Cytochrome P450 2C9) | IC50 [4] | IC50 [5] | IC50 (Cytochrome P450 2D6) | IC50 [6] | further results
1 | Clc1ccc([C@@]23CCC[C@@H]2CNC3)cc1Cl | 18.7 µM | 1.52 h | > 5 µM | 0.049 µM | 11.9 µM | 4.37 h | > 25 µM | 0.123 µM | 0.107 µM | 6.96 µM | 5.28 µM | 
2 | Cl.Clc1ccc([C@@]23CCC[C@@H]2CNC3)cc1Cl |  |  |  |  |  |  |  |  |  |  |  | Activity (Mus musculus [7]): 42%; Kp [8]: 30; Activity (Mus musculus [9]): Non-toxic; Cp (Plasma [10]): 214 ng/mL; Activity (Mus musculus [11]): 29%; fraction unbound [12]: 0.04; Cp (Plasma [13]): 569 ng/mL; Drug uptake (Brain [14]): 14050 ng/g; Cp (Plasma [15]): 69 ng/mL; Drug uptake (Brain [16]): 5950 ng/g; Activity (Mus musculus [17]): 25%; Drug uptake (Brain [18]): 1747 ng/g
3 | Clc1ccc([C@]23CCCC[C@H]2CNC3)cc1Cl | 7.96 µM | > 5 h | 8.39 µM | 0.0977 µM | > 25 µM | > 5 h | > 25 µM | 0.457 µM | 0.178 µM | 2.65 µM | 6.48 µM | 
